Data published in paper PMC4681442 (Angewandte Chemie (International ed. in English), 2015).

Key:
SKOV3 cells = test: Cell viability; type: cell-based; settings: CDDP 6 μg/mL alone
PC-12 cells = settings: cisplatin; cited from earlier work
A2780 cells = test: Cell viability; type: cell-based; settings: CDDP without adding D-1, 72 h
Method in brief: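 MTT assay (mitochondrial reductase activity) in cisplatin-sensitive A2780 and cisplatin-resistant A2780cis cells. Cells were incubated 72 h with precursor alone, cisplatin alone, or both together. Viability was expressed relative to untreated control, with significance thresholds p≤0.001 and p≤0.0001.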

HS-5 cells = test: Cytotoxicity to HS-5 cells; type: cell-based; settings: cisplatin (Figure S16)

Q: For `[NH2][Pt]([NH2])([Cl])[Cl]` [CDDP, cisplatin], which “inhibition of SKOV3 cells” value (SKOV3 cells; 72 h (Figure 2A)) is on record?
A: Its value is 48%.

Q: And the “cell death of SKOV3 cells” value (SKOV3 cells; 72 h, control experiment with 3)?
A: The value was “about 40%”.

Q: What about the “inhibition of PC-12 cells” value (PC-12 cells) of the same compound?
A: The value was “significantly inhibits”.

Q: What about the “cell viability of A2780” value (A2780 cells) of the same compound?
A: The value was “about 38%”.

Q: And the “inhibition of HS-5 cells” value (HS-5 cells)?
A: Its value is “significantly inhibits”.
